Measured values taken from PubChem BioAssay.
The source made the active and inactive calls.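 Rule for the calls, unless noted: active = NADPH fluorescence slope more negative than the mean of all samples by about 3 SD, 99.7% confidence; inactive = the rest.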

Assays:
[1] = inhibitors of TNFa-induced NFkB p65 translocation, primary screen, imaging, HUVEC, MLSMR starter and 10KST1 sets (AID 438;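 active = inhibition above 20% together with a positive visual image hit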;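 note: compound added about 3h40 before a 20 min TNFalpha stimulation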;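 for inhibition: signal is the nuclear over cytoplasmic p65 intensity ratio per well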); conditions: HUVEC TNFa-induced p65 nuclear translocation; cell count: measured here: nuclei count (cytotoxicity indicator), at 2.08 µM; inhibition: at 2 µM, stronger effect = higher value, 0% TNFa-plus-vehicle, 100% no-TNFa wells
[2] = reduction of polyQ htt aggregates in cells – imaging, exon1htt(103Q)mCFP cells, high-content imaging, primary screen (AID 483;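 active = visual image review flags a hit and inhibition of aggregation exceeds 20%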;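 note: compound exposure lasted 3 days before fixation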;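 for nuclei count: percent of the per-plate median nuclei count of sample wells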); conditions: exon1htt(103Q)mCFP cell line, aggregate imaging, at 2 µM; inhibition of aggregation: stronger effect = higher value; nuclei count: measured here: cell count, toxicity
[3] = endothelial E-selectin expression blockers – imaging, HUVEC, immunofluorescence, MLSMR starter and 10KST1 sets, primary screen (AID 487;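 active = visually confirmed hit in the image check and inhibition above 20%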;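 for inhibition: signal is fraction of cell area covered by stained E-selectin grains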;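 for nuclei count: 100% = median nuclei count of all wells on the same plate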); conditions: HUVEC TNFalpha-induced E-selectin immunofluorescence imaging, at 2 µM; inhibition: stronger effect = higher value; nuclei count: measured here: cell number, toxicity
[4] = biological target: Voltage-gated potassium channel subunit beta-2 (Rattus norvegicus) (UniProt P62483); test: inhibitors of rat Kvbeta2 reductase activity – biochemical, NADPH fluorescence, primary screen (AID 622;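 active = fluorescence slope higher than the sample average by over 3 SD, cut at about -0.22 in these data, passing the limit was not always enough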;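 note: slope of raw intensity against log time taken from 70 to 1610 s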); conditions: recombinant KvBeta, 4-cyanobenzaldehyde reduction, at 10 µM, stronger effect = higher value
[5] = biological target: Voltage-gated potassium channel subunit beta-2 (Rattus norvegicus) (UniProt P62483); test: enhancers of rat Kvbeta2 NADPH turnover – biochemical, NADPH fluorescence, primary screen (AID 623); conditions: Recombinant KvBeta, NADPH fluorescence decrease slope, 10 min; at 10 µM; stronger effect = lower value;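 note: fluorescence intensity change per second fitted from 20 to 320 s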
[6] = biological target: Muscarinic acetylcholine receptor M4 (Homo sapiens) (UniProt P08173); test: M4-linked GIRK flux change, two-sided – cell-based, HEK293 M4/GIRK, thallium flux, BTC-AM, M4 allosteric agonist project, primary screen (AID 625;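 active = fluorescence slope after compound addition differing from the mean of all tested samples at 99.7% confidence, mostly higher but some lower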;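 note: thallium influx through GIRK channels coupled to M4 in HEK293 cells with BTC-AM dye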); conditions: at 10 µM, actives lie on both sides
Method in brief: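 Material: HEK293 cells with M4 receptor and GIRK channels; Times: cells overnight at 37 °C, BTC-AM loading 1 h, reads 2 min total; Technique: kinetic BTC-AM fluorescence sampled at 1 Hz, 10 s pre-addition baseline; Read-out basis: slope over 15–24 s of trace normalized to starting intensity; Controls: carbachol positive, DMSO negative.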

[7] = blockers of RIG-like receptor reporter activation – cell-based, Sendai virus stimulus, luciferase, 10K MLSCN set, TLR/RLR signaling modifier project, primary screen (AID 602276;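 active = inhibition at or above 50% at 10 µM; inactive = inhibition below 50%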;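 note: firefly luciferase from ISG56 promoter only with Renilla not read in this screen; 0% = Sendai virus plus DMSO and 100% = medium plus DMSO without virus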); conditions: HEK293 RL24 IRF3 luciferase reporter, at 10 µM, stronger effect = higher value
[8] = TLR3 IRF3 reporter activation blockers – cell-based, poly I:C stimulus, luciferase, 10K MLSCN set, primary screen (AID 602277;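 active = inhibition of the reporter signal at or above 50%; inactive = inhibition below 50%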); conditions: HEK293-TLR3 RL24 IRF3 luciferase reporter, at 10 µM, stronger effect = higher value

Sequence of Muscarinic acetylcholine receptor M4 (Homo sapiens) (P08173 whole entry, looked up): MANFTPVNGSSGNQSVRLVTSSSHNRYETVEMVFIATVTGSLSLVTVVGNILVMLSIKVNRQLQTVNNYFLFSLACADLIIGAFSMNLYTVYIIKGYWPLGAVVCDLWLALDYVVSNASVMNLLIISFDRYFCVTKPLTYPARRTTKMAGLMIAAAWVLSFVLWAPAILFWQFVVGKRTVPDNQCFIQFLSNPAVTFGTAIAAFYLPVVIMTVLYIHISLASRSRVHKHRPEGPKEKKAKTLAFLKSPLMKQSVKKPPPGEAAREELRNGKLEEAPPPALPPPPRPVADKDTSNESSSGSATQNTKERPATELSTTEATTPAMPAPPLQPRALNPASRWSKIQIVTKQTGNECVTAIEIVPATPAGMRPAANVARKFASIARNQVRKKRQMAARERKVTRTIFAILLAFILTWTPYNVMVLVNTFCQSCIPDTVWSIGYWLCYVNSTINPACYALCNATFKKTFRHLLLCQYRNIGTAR
Sequence of Voltage-gated potassium channel subunit beta-2 (Rattus norvegicus) (P62483 whole entry, looked up): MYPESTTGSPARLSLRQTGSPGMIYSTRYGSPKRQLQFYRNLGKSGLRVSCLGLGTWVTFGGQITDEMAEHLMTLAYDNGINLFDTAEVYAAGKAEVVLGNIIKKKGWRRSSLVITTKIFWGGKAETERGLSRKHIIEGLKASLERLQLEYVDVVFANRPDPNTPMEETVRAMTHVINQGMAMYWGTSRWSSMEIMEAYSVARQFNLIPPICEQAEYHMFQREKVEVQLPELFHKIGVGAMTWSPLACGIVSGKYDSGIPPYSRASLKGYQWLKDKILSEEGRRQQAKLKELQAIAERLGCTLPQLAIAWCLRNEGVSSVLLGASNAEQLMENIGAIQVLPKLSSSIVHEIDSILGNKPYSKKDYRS

SMILES	cell count [1]	inhibition [1]	inhibition of aggregation [2]	nuclei count [2]	inhibition [3]	nuclei count [3]	fluorescence slope [4]	NADPH fluorescence slope [5]	fluorescence slope [6]	inhibition [7]	inhibition [8]
CCCCOc1ccc(-c2nnn(CC(=O)NCc3ccco3)n2)cc1	457	3.9% (inactive)	-61.8% (inactive)	18.8%	-62% (inactive)	104%	-0.523 (inactive)	-0.000212 (inactive)	0.00448 (inactive)	30.6% (inactive)	-15.6% (inactive)
CCOC(=O)c1sc(C)c2c1NC(C)(c1cccs1)NC2=O (stereo unspecified)	674	-2% (inactive)	-5.5% (inactive)	104%	-10.7% (inactive)	101%	-0.49 (inactive)	1.8e-05 (inactive)	0.00453 (inactive)	5.21% (inactive)	10.9% (inactive)
CC(Oc1ccc2oc(-c3ccccc3)c(C(=O)O)c2c1)C(=O)O (stereo unspecified)	371	10.6% (inactive)	9% (inactive)	104%	27.6% (inactive)	89.9%	-0.158 (inactive)	-5.4e-05 (inactive)	0.00531 (inactive)	7.55% (inactive)	16.2% (inactive)
O=C(Cn1nc(-c2ccc(Cl)cc2)ccc1=O)NCCCN1CCN(Cc2ccccc2)CC1	518	10.6% (inactive)	-12.5% (inactive)	97.4%	-351% (inactive)	135%	-0.585 (inactive)	3e-05 (inactive)	0.00673 (inactive)	-9.82% (inactive)	-23.5% (inactive)
COc1ccccc1-c1cn[nH]c(=S)n1	428	1.6% (inactive)	4.2% (inactive)	93%	-41.2% (inactive)	101%	-0.576 (inactive)	2.7e-05 (inactive)	0.00535 (inactive)	-32.7% (inactive)	-25.8% (inactive)
C/C(Cl)=C\Cn1c(NCCc2ccccc2)nc2c1c(=O)n(C)c(=O)n2C	636	-7.8% (inactive)	29.8% (inactive)	84.6%	6.4% (inactive)	96.4%	-0.286 (inactive)	-2.8e-05 (inactive)	0.00523 (inactive)	12.1% (inactive)	2.85% (inactive)
COc1ccc(N(CC(=O)Nc2ccccc2SC)S(C)(=O)=O)cc1OC	485	-15.7% (inactive)	-12% (inactive)	65.5%	-4.5% (inactive)	102%	-0.468 (inactive)	-9.7e-06 (inactive)	0.00494 (inactive)	19.9% (inactive)	19.3% (inactive)
Cc1ccccc1NC(=O)c1ccccc1	373	1.7% (inactive)	13.2% (inactive)	104%	-49.6% (inactive)	110%	-0.469 (inactive)	2.1e-05 (inactive)	0.00509 (inactive)	1.39% (inactive)	-13% (inactive)
O=S(=O)(NCC(O)COCc1ccco1)c1cccs1 (stereo unspecified)	297	8% (inactive)	-14.1% (inactive)	108%	1.6% (inactive)	97.5%	-0.587 (inactive)	-3.7e-05 (inactive)	0.00581 (inactive)	2.99% (inactive)	8.32% (inactive)
CCOc1ccc2[nH]c(=O)c(CN(Cc3ccccc3)C(=O)N3CCCC3)cc2c1	497	-14.1% (inactive)	14.8% (inactive)	67.9%	54.1% (inactive)	48.2%	-0.475 (inactive)	6.7e-06 (inactive)	0.00557 (inactive)	10.6% (inactive)	25.9% (inactive)
O=C(O)C1CC(=O)N(c2ccc(OCc3c(F)cccc3Cl)cc2)C1 (stereo unspecified)	571	-18.3% (inactive)	-13% (inactive)	100%	-18.6% (inactive)	116%	-0.568 (inactive)	-2.6e-05 (inactive)	0.0057 (inactive)	4.5% (inactive)	17.3% (inactive)
COc1ccc(-c2cc3nc(C)c(CCC(=O)NCc4ccco4)c(C)n3n2)c(OC)c1	393	4.9% (inactive)	-18.2% (inactive)	105%	-25% (inactive)	83.7%	-0.443 (inactive)	-0.00019 (inactive)	0.00532 (inactive)	12.2% (inactive)	11.7% (inactive)
CCOC(=O)C1CCCN(Cc2nc(N)nc(Nc3ccccc3)n2)C1 (stereo unspecified)	741	-4.7% (inactive)	-2.7% (inactive)	104%	-49.1% (inactive)	106%	-0.57 (inactive)	-4.6e-05 (inactive)	0.0052 (inactive)	22.1% (inactive)	16.8% (inactive)
CCOc1ccc(OCc2ccc(C(=O)Nc3cccc(C)n3)o2)cc1	731	-4.2% (inactive)	-3.4% (inactive)	114%	-43.1% (inactive)	117%	-0.557 (inactive)	-6.3e-05 (inactive)	0.00558 (inactive)	-27% (inactive)	-74% (inactive)
CSC1CCCCC1(O)CSc1nc2c(cc1C#N)CCCC2 (stereo unspecified)	306	-7.4% (inactive)	9% (inactive)	87%	-111% (inactive)	78.9%	-0.411 (inactive)	1e-05 (inactive)	0.00633 (inactive)	21.3% (inactive)	13.8% (inactive)
Cc1ccc(NC(=O)N2CCC(c3nc4c(nnn4Cc4cccc(Cl)c4)c(=O)[nH]3)CC2)cc1	811	-4.8% (inactive)	-2.1% (inactive)	55.6%	-3.8% (inactive)	124%	-0.569 (inactive)	-7.6e-06 (inactive)	0.00576 (inactive)	8.55% (inactive)	21.7% (inactive)
COc1ccc(-c2nn(-c3ccccc3)cc2/C=N/n2cnnc2)cc1OC	737	0.7% (inactive)	-17.1% (inactive)	100%	-74.5% (inactive)	108%	-0.464 (inactive)	-6.1e-05 (inactive)	0.00596 (inactive)	1.15% (inactive)	1.32% (inactive)
COc1cccc(OC)c1C(=O)Nc1cccc(C(C)=O)c1	734	-11.6% (inactive)	19.3% (inactive)	95.5%	15.5% (inactive)	104%	-0.53 (inactive)	-1.1e-05 (inactive)	0.00451 (inactive)	12.1% (inactive)	27.4% (inactive)
Cc1c(C(=O)O)oc2ccc(S(=O)(=O)NCCC3=CCCCC3)cc12	652	9.2% (inactive)	5% (inactive)	88%	-36.3% (inactive)	114%	-0.454 (inactive)	4.4e-05 (inactive)	0.0068 (inactive)	3.33% (inactive)	15.9% (inactive)
CCOC(=O)CNC(=O)c1c(C)nn(-c2ccccc2)c1Cl	389	1.9% (inactive)	0.1% (inactive)	56.2%	-152% (inactive)	127%	-0.571 (inactive)	-5.1e-06 (inactive)	0.00495 (inactive)	-45.3% (inactive)	99.2% (active)
O=c1cc(COn2nnc3ccc(C(F)(F)F)cc32)nc2sccn12	379	-22% (inactive)	-2.2% (inactive)	109%	-51.6% (inactive)	141%	-0.478 (inactive)	3.2e-05 (inactive)	0.00817 (inactive)	-2.54% (inactive)	14.9% (inactive)
CCCc1[nH]nc2c1C(c1cccc(OC(=O)c3ccco3)c1)C(C#N)=C(N)O2 (stereo unspecified)	687	-27.1% (inactive)	-11.9% (inactive)	105%	35.2% (inactive)	96.7%	-0.471 (inactive)	-8.2e-06 (inactive)	0.00951 (inactive)	9.57% (inactive)	18% (inactive)
CCCCC(=O)Nc1nn(CCC)c2nc3ccccc3cc12	363	4.2% (inactive)	-14.8% (inactive)	108%	-44.8% (inactive)	116%	-0.568 (inactive)	-3.3e-05 (inactive)	0.00381 (inactive)	10.1% (inactive)	-0.131% (inactive)
CCOC(=O)C1CCCN(c2nc3ccccc3nc2C(C#N)C(=O)NCc2ccccc2)C1 (stereo unspecified)	703	9.6% (inactive)	-4.3% (inactive)	103%	-40% (inactive)	126%	-0.459 (inactive)	-2.8e-05 (inactive)	0.00538 (inactive)	7.48% (inactive)	12.6% (inactive)
C=CCSc1nc2c(c(=O)[nH]c(=O)n2C)n1C(C)C	309	-11.3% (inactive)	-2.8% (inactive)	110%	33% (inactive)	97.6%	-0.579 (inactive)	8.7e-06 (inactive)	0.00565 (inactive)	2.75% (inactive)	14.4% (inactive)
COc1cccc(NC(=O)CN2CCN(c3ccccc3F)CC2)c1	275	-7.3% (inactive)	19.4% (inactive)	90.1%	11.9% (inactive)	86.8%	-0.526 (inactive)	0.000174 (inactive)	0.00586 (inactive)	17.2% (inactive)	10.2% (inactive)
